The source of these data is ChEMBL document CHEMBL1130400, “Discovery of a novel, selective, and orally bioavailable class of thrombin inhibitors incorporating aminopyridyl moieties at the P1 position” (J Med Chem, 1997).

For series [1], the target named is T1, Serine protease 1 (Bos taurus, UniProt P00760).
T1 sequence (P00760 whole entry): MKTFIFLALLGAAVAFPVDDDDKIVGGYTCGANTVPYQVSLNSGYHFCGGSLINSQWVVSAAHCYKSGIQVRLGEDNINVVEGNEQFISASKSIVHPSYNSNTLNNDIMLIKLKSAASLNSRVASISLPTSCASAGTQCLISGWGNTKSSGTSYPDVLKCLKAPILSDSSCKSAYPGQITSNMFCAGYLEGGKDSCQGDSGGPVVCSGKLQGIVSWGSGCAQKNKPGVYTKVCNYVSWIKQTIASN
Kind of series: In vitro inhibitory activity against bovine trypsin. The procedure, abridged:
(§1)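 Ki from the dependence of initial rate on inhibitor concentration. Proteinase (human FXa, or bovine trypsin) equilibrated with inhibitor, then chromogenic substrate added. p-Nitroaniline release followed as the absorbance increase at 405 nm.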

For another series, the target named is Prothrombin (Homo sapiens, UniProt P00734). Put plainly: In vitro inhibitory activity against human thrombin(IIa).
Series [2] has as its target T2, Coagulation factor X (Homo sapiens, UniProt P00742). Put plainly: (§2) In vitro inhibitory activity against Coagulation factor X. A digest of the protocol:
as §1

Series [3] in a line: Clearance values in rats after iv administration. Conditions: rat, in vivo. The series is classed as ADME, organism-based. A digest of the protocol: (§3)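 Rats were anesthetized and fitted with catheters in the left jugular vein (dosing) and left carotid artery (sampling). Next day, conscious rats were dosed iv at 2 mpk or orally by gastric lavage at 10 mpk. Blood was drawn before dosing and at increasing times after. Plasma inhibitor levels gave concentration–time curves. F was derived by comparing dose-normalized AUCs from oral and iv dosing.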

The nature of series [4]: Oral bioavailability in rat. As to conditions: in vivo. The series is classed as ADME, organism-based. A digest of the protocol:
as §3

Series [5] is described as follows: pKa was determined. The series is classed as physicochemical.
Series [6] can be described thus: Maximum time of retention in plasma, after peroral (10 mpk) administration in rats. Conditions: rat, po, 10 mg/kg. The series is classed as ADME, organism-based. The procedure, abridged: as §3
The nature of series [7]: Maximum plasma concentration after p.o. (10 mpk) administration in rats. The series is classed as ADME, organism-based. More on the design: route oral. As to conditions: rat, po, 10 mg/kg. The procedure, abridged: as §3
A short description of series [8]: Half life in rats. Conditions: rat, in vivo. The series is classed as ADME, organism-based. A digest of the protocol:
as §3

Series [9] can be described thus: Partition coefficient (logP). The series is classed as physicochemical. Conditions: octanol/water.
In series [10] the target is T2, Coagulation factor X. The description is as §2. The procedure, abridged:
(§4)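 Ki values for bovine trypsin and human factor Xa came from the inhibitor-concentration dependence of the initial rate of p-nitroaniline release. Enzyme and inhibitor were equilibrated first, then chromogenic substrate was added, and the rate of absorbance increase at 405 nm was followed.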
The source holds these as a separate data set.

Series [11] deals with T1, Serine protease 1. Put plainly: In vitro iinhibitory activity against bovine trypsin. The procedure, abridged:
as §4

T2 sequence (P00742 41-179 limits assumed): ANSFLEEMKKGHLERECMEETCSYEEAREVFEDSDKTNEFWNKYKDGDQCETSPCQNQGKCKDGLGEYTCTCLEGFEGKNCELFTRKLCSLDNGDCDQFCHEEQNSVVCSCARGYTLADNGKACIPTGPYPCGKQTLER
T2 sequence (P00742 235-488 limits assumed): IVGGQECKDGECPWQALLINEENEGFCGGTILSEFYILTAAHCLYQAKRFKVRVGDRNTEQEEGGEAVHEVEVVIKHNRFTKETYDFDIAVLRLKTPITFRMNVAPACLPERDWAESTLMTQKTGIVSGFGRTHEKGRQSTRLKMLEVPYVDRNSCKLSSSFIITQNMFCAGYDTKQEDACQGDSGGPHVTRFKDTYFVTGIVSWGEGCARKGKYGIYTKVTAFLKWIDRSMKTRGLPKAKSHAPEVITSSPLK

The Ki is a dissociation constant, usually derived from enzyme kinetics or from competition with a known ligand. Read a low Ki as higher affinity. Regarding `CC(C)(C)OC(=O)N[C@@H](C(=O)N1CCC[C@H]1C(=O)NCc1csc(N)n1)C(c1ccccc1)c1ccccc1`, the inhibitory constant (Ki) at Serine protease 1 [1] was > 100 µM; at Prothrombin, 0.9 µM; at Coagulation factor X [2], > 100 µM.

Consider `Nc1ccc(CNC(=O)[C@@H]2CCCN2C(=O)[C@@H](Cc2ccc(Cl)c(Cl)c2)NS(=O)(=O)Cc2ccccc2)cn1`, for which the Ki at Serine protease 1 [1] was 0.43 µM; on Prothrombin, 0.003 µM; at Coagulation factor X [2] it was 7.6 µM.

What is called clearance is the volume of plasma or blood freed of the substance per unit of time. A word on the bioavailability: it is dose-corrected exposure relative to a reference, in per cent. Higher therefore signals much systemic uptake. The term pKa denotes the pH at which an ionisable group is half protonated. High values mean a group that holds its proton tightly, low ones a group that gives up its proton readily. For orientation: Tmax means the time at which the peak concentration occurs. Broadly, the Cmax is the maximum level reached in the sampled fluid or tissue. One may read the half-life as the time in which the quantity being followed falls by half. Low readings indicate rapid decline, high ones slow decline. The term logP denotes the decadic logarithm of the partition coefficient of the neutral form, usually between octanol and water. A low value points to a more hydrophilic compound. In the case of `CC(C)(C)OC(=O)N[C@@H](C(=O)N1CCC[C@H]1C(=O)NCc1ccc(N)nc1)C(C1CCCCC1)C1CCCCC1`, the clearance in series [3] came out at 27 mL/min/kg. In series [4], this compound registered a bioavailability of 60%. The same compound gave a pKa in series [5] of 6.5. Also, in series [6], the Tmax is 120 min. In addition, the highest concentration (Cmax) in series [7] amounted to 1430 nM. This compound also returned a half-life in [8] of 35 min. Further, the Ki stood at 0.657 µM at Serine protease 1 [1], 0.003 µM at Prothrombin and 4.4 µM at Coagulation factor X [2]. For the same compound, in series [9], the logP is > 3.35.

In the case of `Nc1nc(CNC(=O)[C@@H]2CCCN2C(=O)[C@H](N)C(c2ccccc2)c2ccccc2)cs1`, the Ki is 277 µM at Serine protease 1 [1], 0.35 µM at Prothrombin and > 100 µM at Coagulation factor X [2].

As for `CC(C)(C)OC(=O)N[C@@H](C(=O)N1CCC[C@H]1C(=O)NCc1ccc(N)nc1)C(c1ccccc1)c1ccccc1`, the Ki on Serine protease 1 [1] is 1.3 µM; on Prothrombin it was 0.0076 µM; at Coagulation factor X [2], > 200 µM.

Regarding `Cc1cc(N)nc(C)c1CNC(=O)[C@@H]1CCCN1C(=O)[C@H](N)C(c1ccccc1)c1ccccc1`, the Ki on Serine protease 1 [1] amounted to 8.3 µM; on Prothrombin, 0.01 µM; at Coagulation factor X [2] it was 240 µM.

Consider `Nc1ccc(CNC(=O)[C@@H]2CCCN2C(=O)[C@@H](Cc2ccc(Cl)c(Cl)c2)NS(=O)(=O)Cc2ccccc2)cc1`, for which the clearance in [3] was 71 mL/min/kg. Further, in series [4], the bioavailability was found to be 35%. The same compound returned a pKa in series [5] of 4.8. The Tmax in series [6] is 53 min. This compound also displayed a maximum concentration (Cmax) in series [7] of 660 nM. For the same compound, the half-life in series [8] was 20 min. In addition, the inhibitory constant (Ki) at Serine protease 1 [1] is 12 µM; at Coagulation factor X [2], 10 µM. Further, in series [9], the logP is > 3.68.

On to `Cc1cc(N)nc(C)c1CNC(=O)[C@@H]1CCCN1C(=O)[C@H](NC(=O)OC(C)(C)C)C(C1CCCCC1)C1CCCCC1`, for which the inhibition constant (Ki) was determined as 1.5 µM at Serine protease 1 [1], 0.0022 µM at Prothrombin and 16 µM at Coagulation factor X [2].

Regarding `O=C(NCc1ccccc1)[C@@H]1CCCN1C(=O)[C@@H](Cc1ccc(Cl)c(Cl)c1)NS(=O)(=O)Cc1ccccc1`, the inhibition constant Ki at Serine protease 1 [1] is 384 µM; on Prothrombin, 0.11 µM; at Coagulation factor X [2], 14 µM.

In the case of `Cc1cc(N)nc(C)c1CNC(=O)[C@@H]1CCCN1C(=O)[C@H](N)C(C1CCCCC1)C1CCCCC1`, the values for the inhibition constant (Ki) on Serine protease 1 [1] and at Coagulation factor X [2] were 3 µM and 160 µM, respectively.

Take `O=C(NCc1cccnc1)[C@@H]1CCCN1C(=O)[C@@H](Cc1ccc(Cl)c(Cl)c1)NS(=O)(=O)Cc1ccccc1`: the Ki on Serine protease 1 [1] stood at 284 µM; at Prothrombin, 0.38 µM; at Coagulation factor X [2], 230 µM.

`CN[C@H](Cc1ccccc1)C(=O)N1CCC[C@H]1C(=O)NC[C@H]1CC[C@H](N)CC1`: in series [4], the bioavailability worked out at 1%. Further, the pKa in series [5] came to 10.2. The Ki on Serine protease 1 [1] was 11 µM; at Coagulation factor X [2], > 1000 µM. In series [9], the logP is -1.68.

Turning to `CC(C)(C)OC(=O)N[C@H](Cc1ccccc1)C(=O)N1CCC[C@H]1C(=O)NCc1ccc(N)cc1`, the inhibitory constant (Ki) turned out to be 233 µM on Serine protease 1 [1], 3.7 µM at Prothrombin and 420 µM at Coagulation factor X [2].

Turning to `Nc1cc(CNC(=O)[C@@H]2CCCN2C(=O)[C@@H](Cc2ccc(Cl)c(Cl)c2)NS(=O)(=O)Cc2ccccc2)cs1`, the inhibition constant Ki on Serine protease 1 [1] is 56 µM; on Coagulation factor X [10], > 100 µM; on Prothrombin, 0.13 µM.

For the compound `Nc1nc(CNC(=O)[C@@H]2CCCN2C(=O)[C@H](N)C(C2CCCCC2)C2CCCCC2)cs1`, the Ki was 144 µM at Serine protease 1 [1], 0.07 µM on Prothrombin and > 100 µM at Coagulation factor X [2].

Turning to `O=C(NCc1ccncc1)[C@@H]1CCCN1C(=O)[C@@H](Cc1ccc(Cl)c(Cl)c1)NS(=O)(=O)Cc1ccccc1`, the inhibitory constant (Ki) was 31 µM on Serine protease 1 [1], 0.51 µM at Prothrombin and > 200 µM at Coagulation factor X [2].

With `Cc1cc(N)nc(C)c1CNC(=O)[C@@H]1CCCN1C(=O)[C@H](NC(=O)OC(C)(C)C)C(c1ccccc1)c1ccccc1`, in series [3], the clearance stood at 76 mL/min/kg. The bioavailability in [4] was 40%. In addition, the Tmax in series [6] was 53 min. The concentration in series [7] peaked (Cmax) at 610 nM. This compound displayed a half-life in series [8] of 50 min. The Ki at Serine protease 1 [1] was 2.5 µM; at Prothrombin, 0.0036 µM; on Coagulation factor X [2] it was 160 µM. For the same compound, the lipophilicity (logP) in series [9] is 1.65.

`Cc1cc(N)nc(C)c1CNC(=O)[C@@H]1CCCN1C(=O)[C@@H](Cc1ccc(Cl)c(Cl)c1)NS(=O)(=O)Cc1ccccc1`: the inhibition constant Ki at Serine protease 1 [1] was determined as 8.9 µM; on Prothrombin, 0.011 µM; on Coagulation factor X [2], 52 µM.

Take `CC(C)(C)OC(=O)N[C@@H](C(=O)N1CCC[C@H]1C(=O)NCc1csc(N)n1)C(C1CCCCC1)C1CCCCC1`: the Ki is 52 µM at Serine protease 1 [11], 0.35 µM at Prothrombin and > 100 µM at Coagulation factor X [2].

As for `CC(C)(C)OC(=O)N[C@@H](C(=O)N1CCC[C@H]1C(=O)NCc1csc(N)c1)C(C1CCCCC1)C1CCCCC1`, the Ki at Serine protease 1 [1] was found to be 45 µM; at Prothrombin, 0.56 µM; at Coagulation factor X [2], 27 µM.

`Nc1ccc(CNC(=O)[C@@H]2CCCN2C(=O)[C@H](N)C(C2CCCCC2)C2CCCCC2)cn1`: the clearance in [3] was > 200 mL/min/kg. The compound also returned a bioavailability in series [4] of 76%. The compound also returned a pKa in [5] of 6.2. In addition, the Tmax in [6] is 26 min. In series [7], this compound registered a maximum concentration (Cmax) of 530 nM. Besides, in series [8], the half-life came out at 102 min. Also, the results for the Ki at Serine protease 1 [1], on Prothrombin and at Coagulation factor X [2] were 1.2 µM, 0.00082 µM and 8.3 µM, respectively. Moreover, the lipophilicity (logP) in series [9] amounted to 2.21.

In the case of `Nc1nc(CNC(=O)[C@@H]2CCCN2C(=O)[C@@H](Cc2ccc(Cl)c(Cl)c2)NS(=O)(=O)Cc2ccccc2)cs1`, the figures for the inhibition constant Ki on Serine protease 1 [1], on Prothrombin and on Coagulation factor X [2] were 767 µM, 0.36 µM and > 100 µM, respectively.

`Nc1ccc(CNC(=O)[C@@H]2CCCN2C(=O)[C@H](N)C(c2ccccc2)c2ccccc2)cn1`: the inhibition constant (Ki) on Serine protease 1 [1] amounted to 5.4 µM; at Prothrombin it was 0.012 µM; on Coagulation factor X [2] it was 94 µM.
